These results are taken from ChEMBL document CHEMBL5247600, “Rational design of metabolically stable HDAC inhibitors: An overhaul of trifluoromethyl ketones” (Eur J Med Chem, 2022).

The test system of data set [1] is HCT-116. The data set can be described thus: Anticancer activity against human HCT-116 cells assessed as cell growth inhibition incubated for 3 days by methylene blue staining based colorimetric assay. The data set is classed as functional. The conditions noted are these: HCT-116, 72 h.
Data set [2] is described as follows: Metabolic stability in human Liver S9 fraction assessed as disappearance of compound and measured after 2 hrs by LC-ESI-MS analysis. It counts as ADME, subcellular. The following applies: s9, 2 h. In a few lines:
(§1)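 Human liver S9 fraction assay. Substrate 0.02 mM, 0.1 M buffer and 1 mM NADPH preincubated 10 min at 37 °C, then S9 (0.5 mg) added in 1 mL total; run in duplicate. Aliquots taken every 15 min or at 1 h and 2 h, residue taken up in methanol, diluted 1:1 with water and analysed by LC-ESI-MS tracking M+1 ions.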

In data set [3] the test system is NCI-H522. The data set can be described thus: cells. It counts as functional, cell-based. The conditions noted are these: Homo sapiens, NCI-H522, 72 h.
The subject of the next data set is HT-1080. As to the kind of experiment: Anticancer activity against human HT-1080 cells assessed as cell growth inhibition incubated for 3 days by methylene blue staining based colorimetric assay. It counts as functional. The conditions noted are these: HT-1080, 72 h. In a few lines:
(§2)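 Cells kept in DMEM with 10% calf or fetal bovine serum plus penicillin/streptomycin (1000 U/ml each) at 37 °C, 5% CO2. Seeded at 5000/well (n = 3), treated next day, then after 3 days fixed/stained 30 min at room temperature with methylene blue saturated in 50% ethanol.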

The test system of a further data set is MDA-MB-231. As to the kind of experiment: Anticancer activity against human MDA-MB-231 cells assessed as cell growth inhibition incubated for 3 days by methylene blue staining based colorimetric assay. The data set is classed as functional. The following applies: MDA-MB-231, 72 h. In a few lines:
as §2

Data set [4] deals with Panel NCI-60 (60 carcinoma cell lines). As to the kind of experiment: Anticancer activity against human Panel NCI-60 (60 carcinoma cell lines) cells assessed as total cell growth inhibition incubated for 3 days by methylene blue staining based colorimetric assay relative to control. It counts as functional. The following applies: 72 h, time 3 day. In a few lines:
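NCI-60 five-dose screen at five concentrations. […] TGI is the concentration giving total growth inhibition.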

Data set [5] has the same test system. The data set can be described thus: Anticancer activity against human Panel NCI-60 (60 carcinoma cell lines) cells assessed as cell growth inhibition at 10 uM incubated for 3 days by methylene blue staining based colorimetric assay relative to control. The data set is classed as functional. More on the design: scale not given: the % may be the effect or the level left. The following applies: time 3 day. In a few lines: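 NCI-60 one-dose screen at a single concentration of 10 μM. Read-out is mean growth percentage across the panel; positive values denote cytostatic activity and negative values cytotoxicity.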

For data set [6] the test system is unchanged. The data set can be described thus: Anticancer activity against human Panel NCI-60 (60 carcinoma cell lines) cells assessed as cell growth inhibition incubated for 3 days by methylene blue staining based colorimetric assay relative to control. It counts as functional. The following applies: 72 h, time 3 day. In a few lines:
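NCI-60 five-dose screen at five concentrations. TGI is the concentration giving total growth inhibition.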

The test system of the next data set is U2OS. The data set can be described thus: Anticancer activity against human U2OS cells assessed as cell growth inhibition incubated for 3 days by methylene blue staining based colorimetric assay. The data set is classed as functional. The conditions noted are these: 72 h. In a few lines: as §2
Another data set concerns MDA-MB-468. As to the kind of experiment: cells. It counts as functional, cell-based. The following applies: Homo sapiens, MDA-MB-468, 72 h.
Data set [7] has as its system HCT-116. As to the kind of experiment: Induction of apoptosis in human HCT116 cells assessed as increase in cleaved PARP1 level at 4 to 8 uM incubated for 24 hrs by Western blot analysis. It counts as functional, cell-based. The conditions noted are these: dose 4-8 µM. In a few lines:
(§3)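 HCT116 cells treated 24 h at the indicated concentrations. Lysates normalized by BCA, run on 12.5% SDS-PAGE and transferred to PVDF. Blocked 1 h in 5% milk/PBST, primary antibody against cleaved PARP overnight at 4 °C, then HRP secondary 1:10 000 and ECL detection.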
For orientation: Immunoblotting shows a protein as a band on a membrane.

Data set [8] concerns HCT-116. As to the kind of experiment: Induction of apoptosis in human HCT116 cells assessed as increase in cleaved PARP1 level at 5 to 10 uM incubated for 24 hrs by Western blot analysis. The following applies: dose 5-10 µM. The data set is classed as functional, cell-based. In a few lines:
as §3

Data set [9] concerns NCI-H522. As to the kind of experiment: Anticancer activity against human NCI-H522 cells assessed as cell survival rate at 30 uM incubated for 3 days by methylene blue staining based colorimetric assay. It counts as functional. The following applies: time 3 day. In a few lines: as §2
Data set [10] is described as follows: Cytotoxicity against human RPE cells assessed as cell survival rate at 30 uM incubated for 3 days by methylene blue staining based colorimetric assay. It counts as toxicity. The following applies: time 3 day, read-out: Activity. In a few lines:
as §2

A short description of data set [11]: Cytotoxicity against human WI-38 cells assessed as cell survival rate at 30 uM incubated for 3 days by methylene blue staining based colorimetric assay. It counts as toxicity. The following applies: time 3 day, read-out: Activity. In a few lines:
as §2

Data set [12] can be described thus: Cytotoxicity against human WI-38 cells assessed as cell survival rate incubated for 3 days by methylene blue staining based colorimetric assay. The data set is classed as toxicity. In a few lines:
as §2

The test system of data set [13] is NCI-H522. As to the kind of experiment: Anticancer activity against human NCI-H522 cells assessed as cell survival rate incubated for 3 days by methylene blue staining based colorimetric assay. The following applies: NCI-H522, 72 h. The data set is classed as functional. In a few lines: as §2
Data set [14] concerns HCT-116. The data set can be described thus: Anticancer activity against human HCT-116 cells assessed as cell survival rate at 30 uM incubated for 3 days by methylene blue staining based colorimetric assay. The data set is classed as functional. The following applies: time 3 day. In a few lines: as §2
The nature of data set [15]: Cytotoxicity against human RPE cells assessed as cell survival rate incubated for 3 days by methylene blue staining based colorimetric assay. It counts as toxicity. In a few lines:
as §2

The test system of data set [16] is HCT-116. The data set can be described thus: Anticancer activity against human HCT-116 cells assessed as cell survival rate incubated for 3 days by methylene blue staining based colorimetric assay. The following applies: HCT-116, 72 h. It counts as functional. In a few lines: as §2
Data set [17] is described as follows: Metabolic stability in human Liver S9 fraction assessed as metabolite TFMA 90 formation and measured for 30 mins by LC-ESI-MS analysis. It counts as ADME, subcellular. The conditions noted are these: s9, 0.5 h. In a few lines: as §1
A short description of data set [18]: Metabolic stability in human Liver S9 fraction assessed as disappearance of compound and measured after 15 mins by LC-ESI-MS analysis. It counts as ADME, subcellular. In a few lines:
as §1

The next data set relates to HeLa. The data set can be described thus: cells. The data set is classed as functional, cell-based. The conditions noted are these: Homo sapiens, 72 h.

Active and inactive are the calls of the source. No cut-off for these calls is given here.

The IC50 is the concentration that gives 50% inhibition. As to `O=C(CCCCCCNC(=O)C(O)(O)C(F)(F)F)Nc1nccs1`, in the data set with HCT-116 [1], the IC50 came out at 10.8 µM. Besides, the Stability result in data set [2] is “Stable”.

What is called TGI is the concentration at which net growth stops. As a reminder, the GI50 is the concentration that inhibits growth by half. Consider `COc1ccc2sc(NC(=O)CCCCCCNC(=O)C(O)(O)C(F)(F)F)nc2c1`, for which the IC50 was 3.23 µM in the data set with NCI-H522 [3]; 2.28 µM with HT-1080; 2.18 µM with HCT-116 [1]; 0.81 µM in the data set with MDA-MB-231; 3.29 µM with U2OS; 3.65 µM with MDA-MB-468. For the same compound, the TGI in [4] turned out to be 12.3 µM. The Activity in data set [5] is recorded as -4.91%. The GI50 in data set [6] came to 1.23 µM. Also, in the data set on HCT-116 [7], the outcome was Active.

For the compound `O=C(CCCCCCNC(=O)C(O)(O)C(F)(F)F)Nc1ccc(Cl)cc1`, in the data set with HCT-116 [1], the IC50 was determined as 4.23 µM. Besides, the TGI in [4] came to 26.9 µM. Besides, the Activity in [5] amounted to 15.99%. The GI50 in data set [6] worked out at 5.13 µM.

As to `COc1ccc(OC)c(NC(=O)CCCCCCNC(=O)C(O)(O)C(F)(F)F)c1`, the half-maximal inhibitory concentration (IC50) in the data set on HCT-116 [1] stood at 3.87 µM. Besides, in [5], the Activity is recorded as 35%.

Take `O=C(CCCCCCNC(=O)C(O)(O)C(F)(F)F)Nc1ccc(-c2ccccc2)cc1`: the TGI in data set [4] amounted to 15.1 µM. Also, in data set [5], the Activity is recorded as 2.1%.

With `O=C(CCCCCCNC(=O)C(O)(O)C(F)(F)F)Nc1ncc(-c2ccc(Br)cc2)s1`, the TGI in data set [4] worked out at 11.4 µM. For the same compound, the Activity in data set [5] is given as -11.47%. The result with HCT-116 [8] was Active.

Turning to `COc1ccc(NC(=O)CCCCCCNC(=O)C(O)(O)C(F)(F)F)cc1`, the Activity was 20% with NCI-H522 [9], 37.09% in data set [5] and 10% in the data set on HCT-116 [14]. Moreover, the IC50 in the data set on HCT-116 [1] amounted to 4.52 µM; in the data set on NCI-H522 [13], 8.05 µM; with HCT-116 [16] it was 3.13 µM. Besides, the viability at 72 h, 30 µM was more than 50% in data set [10] and more than 80% in data set [11]. Besides, the 50% inhibitory concentration (IC50) at 3 days in data set [12] and in data set [15] was more than 30 µM in each case.

Turning to `O=C(CCCCCCNC(=O)C(O)(O)C(F)(F)F)Nc1ncc(-c2ccccc2)s1`, in data set [5], the Activity is listed as -10.06%.

Consider `O=C(CCCCCCC(=O)Nc1ccccc1)NO` [VORINOSTAT], for which, in the data set with HT-1080, the IC50 came out at 3.56 µM.

With `O=C(CCCCCCC(=O)C(F)(F)F)Nc1ccccc1`, the Stability result in data set [17] and in data set [18] was “Unstable” throughout. The IC50 in the data set with HCT-116 [1] came to 10.1 µM.

In the case of `COc1ccc(-c2cnc(NC(=O)CCCCCCNC(=O)C(O)(O)C(F)(F)F)s2)cc1`, the TGI in data set [4] turned out to be 8.51 µM.

In the case of `O=C(CCCCCCNC(=O)C(O)(O)C(F)(F)F)Nc1nc2ccccc2s1`, the IC50 with NCI-H522 [3] is 2.86 µM; in the data set with HT-1080, 2.65 µM; in the data set on HCT-116 [1] it was 2.37 µM; with MDA-MB-231 it was 1.83 µM; in the data set with U2OS, 1.41 µM; in the data set with MDA-MB-468, 1.31 µM. This compound also had an IC50 in the data set on HeLa of 1.52 µM. In addition, the total growth inhibition concentration (TGI) in data set [4] was 21.4 µM. For the same compound, the Activity in data set [5] is given as -2.45%. For the same compound, the GI50 in data set [6] was determined as 3.39 µM.

In the case of `O=C(CCCCCCNC(=O)C(O)C(F)(F)F)Nc1nccs1` (centres undefined), the IC50 in the data set with HCT-116 [1] is more than 40 µM. Moreover, in data set [2], the Stability result is given as “Stable”.

Consider `O=C(CCCCCCNC(=O)C(O)(O)C(F)(F)F)Nc1ccccc1Br`, for which the IC50 with HCT-116 [1] was determined as 14.5 µM.

Regarding `COc1cc(NC(=O)CCCCCCNC(=O)C(O)(O)C(F)(F)F)cc(OC)c1OC`, the IC50 in the data set on HCT-116 [1] was 14.1 µM.

Turning to `NC(=O)C(=O)NCCCCCCCC(=O)Nc1ccccc1`, in the data set on HCT-116 [1], the concentration for half-maximal inhibition (IC50) is more than 100 µM.

`O=C(CCCCCCNC(=O)C(O)(O)C(F)(F)F)Nc1nc2ccc(F)cc2s1`: in the data set on HCT-116 [1], the IC50 was determined as 6.47 µM.

Turning to `O=C(CCCCCCNC(=O)C(O)(O)C(F)(F)F)Nc1ccc(Br)cc1`, the TGI in data set [4] was 20.9 µM. Further, in data set [5], the Activity is listed as 2.58%. Besides, the GI50 in data set [6] was 3.16 µM.

For `O=C(CCCCCCNC(=O)c1cc(=O)c(O)co1)Nc1ccccc1`, the IC50 in the data set on HCT-116 [1] is more than 100 µM.
